In assay [1] the test system is Trypanosoma brucei rhodesiense. Kind of assay: Trypanocidal activity against Trypanosoma brucei rhodesiense STIB 900 bloodstream forms after 72 hrs by resazurin assay. The assay is classed as functional, organism-based. The note with it: STIB 900, 72 h. An outline of the steps: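 Bloodstream forms, 10^4/well, in MEM with 25 mM HEPES, extra glucose, non-essential amino acids, 0.2 mM 2-mercaptoethanol, 1 mM pyruvate, 15% heat-inactivated horse serum; seven 3-fold dilutions 90 to 0.123 µg/mL; 37 °C, 5% CO2, 72 h; resazurin 2–4 h more; fluorescence ex 536/em 588 nm; melarsoprol standard.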
(Alamar Blue is a resazurin reagent that responds to reducing activity.)

The subject of the next assay is L6. Kind of assay: Cytotoxicity against rat L6 cells after 72 hrs by resazurin assay. The assay is classed as cell-based. The note with it: L6, 72 h. An outline of the steps:
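L6 rat skeletal myoblasts, 4×10^4 cells/well in RPMI 1640 with 10% FBS and L-glutamine; seven 3-fold serial dilutions, 90 to 0.123 µg/mL; 72 h; microscopic check of controls and sterility; resazurin added, 2 h further; fluorescence read at ex 536/em 588 nm.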

The test system of a further assay is Plasmodium falciparum. The assay is described as follows: Antimalarial activity against chloquine- and pyrimethamine-resistant Plasmodium falciparum K1 erythrocytic stage assessed as inhibition of [3H]hypoxanthine incorporation after 48 hrs by liquid scintillation counting. The format is functional, organism-based. A digest of the protocol:
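Erythrocytic-stage cultures in hypoxanthine-free RPMI 1640 with 5% Albumax, exposed to serial drug dilutions at 37 °C under reduced oxygen for 48 h. 0.5 μCi [3H]-hypoxanthine per well was then added for a further 24 h. Cells were harvested onto glass-fibre filters and counted as CPM, expressed as % of untreated controls. IC50 was read from dose–response curves. Chloroquine was the reference.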

The next assay has as its system Trypanosoma cruzi. Kind of assay: Trypanocidal activity against trypomastigote Trypanosoma cruzi Tulahuen C2C4 infected in L6 cells after 96 hrs by beta-galactosidase reporter gene assay. The format is functional, organism-based. The settings on record: Tulahuen C2C4, L6, 96 h. (In a reporter assay the amount or activity of a reporter protein is the signal.)
The test system of another assay is Leishmania donovani. The assay is described as follows: Leishmanicidal activity against Leishmania donovani MHOM/ET/67/L82 amastigote forms after 72 hrs by resazurin assay. The assay is classed as functional, organism-based. The note with it: MHOM/ET/67/L82, 72 h.

Values after ≈ are worked out from the molar mass of the structure shown. Bounds are passed on as bounds.

With `O=C1[C@H]2N=NN(Cc3nc(-c4ccccc4)no3)[C@H]2C(=O)N1c1ccccc1`, the IC50 came out at 7 mg/L (≈ 18.7 µM) in assay [1]; 47.3 mg/L (≈ 126 µM) in the assay with L6; 22.6 mg/L (≈ 60.4 µM) in the assay with Plasmodium falciparum; 46.1 mg/L (≈ 123 µM) in the assay on Trypanosoma cruzi; 1.6 mg/L (≈ 4.27 µM) in the assay on Leishmania donovani.
On the same counts, the results for `O=C1[C@H]2N=NN(Cc3nc(-c4ccc(Cl)cc4)no3)[C@H]2C(=O)N1c1ccccc1` are 17.2 mg/L (≈ 42.1 µM), 49.5 mg/L (≈ 121 µM), 24.9 mg/L (≈ 60.9 µM), 49 mg/L (≈ 120 µM) and 3.2 mg/L (≈ 7.83 µM).
On the same counts, the results for `O=C1[C@H]2N=NN(Cc3nc(-c4ccc(Br)cc4)no3)[C@H]2C(=O)N1c1ccccc1` are 18.2 mg/L (≈ 40.2 µM), 58.6 mg/L (≈ 129 µM), 26.9 mg/L (≈ 59.3 µM), 54.9 mg/L (≈ 121 µM) and 3.5 mg/L (≈ 7.72 µM).
Regarding `O=C1[C@H]2N=NN(Cc3nc(-c4ccc(F)cc4)no3)[C@H]2C(=O)N1c1ccccc1`, the IC50 in assay [1] is 12.3 mg/L (≈ 31.3 µM); in the assay on L6, greater than 100 mg/L; in the assay on Plasmodium falciparum, 23.6 mg/L (≈ 60.2 µM); in the assay with Trypanosoma cruzi it was 62.4 mg/L (≈ 159 µM); in the assay on Leishmania donovani it was 4.1 mg/L (≈ 10.4 µM).
For `Cc1ccc(-c2noc(CN3N=N[C@@H]4C(=O)N(c5ccccc5)C(=O)[C@@H]43)n2)cc1`, the IC50 in assay [1] amounted to 8.4 mg/L (≈ 21.6 µM); with L6, 15.2 mg/L (≈ 39.1 µM); with Plasmodium falciparum, 13.2 mg/L (≈ 34 µM); with Trypanosoma cruzi it was 38.9 mg/L (≈ 100 µM); in the assay with Leishmania donovani, 2.2 mg/L (≈ 5.66 µM).
The like results for `O=C1[C@H]2N=NN(Cc3nc(-c4ccc(I)cc4)no3)[C@H]2C(=O)N1c1ccccc1` were, in that order, 18.8 mg/L (≈ 37.6 µM), 48.6 mg/L (≈ 97.2 µM), 20.4 mg/L (≈ 40.8 µM), 47.2 mg/L (≈ 94.4 µM) and 3.6 mg/L (≈ 7.2 µM).
Regarding `O=C1[C@H]2N=NN(Cc3nc(-c4ccc([N+](=O)[O-])cc4)no3)[C@H]2C(=O)N1c1ccccc1`, the IC50 is 8 mg/L (≈ 19.1 µM) in assay [1]; greater than 100 mg/L with L6; 14.7 mg/L (≈ 35.1 µM) in the assay on Plasmodium falciparum; 41.1 mg/L (≈ 98 µM) with Trypanosoma cruzi; 2 mg/L (≈ 4.77 µM) in the assay on Leishmania donovani.
The like results for `COc1ccc(-c2noc(CN3N=N[C@@H]4C(=O)N(c5ccccc5)C(=O)[C@@H]43)n2)cc1` were, in that order, 16.9 mg/L (≈ 41.8 µM), greater than 100 mg/L, 17 mg/L (≈ 42 µM), 54 mg/L (≈ 134 µM) and 3.4 mg/L (≈ 8.41 µM).
As for `CSc1ccc(-c2noc(CN3N=N[C@@H]4C(=O)N(c5ccccc5)C(=O)[C@@H]43)n2)cc1`, the IC50 is 16.3 mg/L (≈ 38.8 µM) in assay [1]; greater than 100 mg/L in the assay on L6; 20.6 mg/L (≈ 49 µM) in the assay with Plasmodium falciparum; 48.5 mg/L (≈ 115 µM) with Trypanosoma cruzi; 3.5 mg/L (≈ 8.32 µM) with Leishmania donovani.
Consider `O=C1[C@H]2N=NN(Cc3nc(-c4ccc(C(F)(F)F)cc4)no3)[C@H]2C(=O)N1c1ccccc1`, for which the IC50 in assay [1] is 13.9 mg/L (≈ 31.4 µM); with L6 it was 44.4 mg/L (≈ 100 µM); with Plasmodium falciparum, 15 mg/L (≈ 33.9 µM); in the assay on Trypanosoma cruzi it was 51.4 mg/L (≈ 116 µM); with Leishmania donovani, 3.7 mg/L (≈ 8.36 µM).
Regarding `CN(C)c1ccc(-c2noc(CN3N=N[C@@H]4C(=O)N(c5ccccc5)C(=O)[C@@H]43)n2)cc1`, the IC50 in assay [1] was 13.1 mg/L (≈ 31.4 µM); in the assay with L6 it was greater than 100 mg/L; with Plasmodium falciparum, 21 mg/L (≈ 50.3 µM); in the assay with Trypanosoma cruzi, 36.6 mg/L (≈ 87.7 µM); in the assay with Leishmania donovani, 4.5 mg/L (≈ 10.8 µM).
Regarding `O=C(Cn1ccnc1[N+](=O)[O-])NCc1ccccc1` [BENZNIDAZOLE], the IC50 in the assay on Trypanosoma cruzi came out at 0.464 mg/L (≈ 1.78 µM).
Compound `CCCCCCCCCCCCCCCCOP(=O)([O-])OCC[N+](C)(C)C` [MILTEFOSINE] came in with an IC50 in the assay on Leishmania donovani of 0.171 mg/L (≈ 0.42 µM).
In turn, `COc1cc([C@@H]2c3cc4c(cc3[C@H](O)[C@H]3COC(=O)[C@H]23)OCO4)cc(OC)c1OC` [PODOFILOX] showed an IC50 in the assay on L6 of 0.007 mg/L (≈ 0.0169 µM).

The IC50 is the point on the concentration scale where inhibition reaches its midpoint.

These data come from ChEMBL document CHEMBL1933052, “Synthesis and anti-protozoal activity of novel dihydropyrrolo[3,4-d][1,2,3]triazoles” (Eur J Med Chem, 2012).
